Measurements reported in the M2OR odorant receptor database.
Substitutions are numbered along the chain they refer to.

How the values were obtained:
Details in all cases: stereoisomer not certain
O5AN1 = tested on: T1, O5AN1
T1 sequence (whole entry): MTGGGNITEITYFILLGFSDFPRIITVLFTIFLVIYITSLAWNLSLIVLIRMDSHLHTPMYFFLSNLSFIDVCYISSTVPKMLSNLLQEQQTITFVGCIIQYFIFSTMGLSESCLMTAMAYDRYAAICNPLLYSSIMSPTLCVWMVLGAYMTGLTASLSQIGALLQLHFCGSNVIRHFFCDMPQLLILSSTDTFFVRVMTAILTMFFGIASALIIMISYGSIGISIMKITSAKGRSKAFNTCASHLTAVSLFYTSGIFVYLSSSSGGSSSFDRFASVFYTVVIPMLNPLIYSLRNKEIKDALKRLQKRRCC
Method in brief: (§1)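 Transient luciferase assays in mammalian cell lines were common, though methods varied by source. The values come from published papers and their supplementary material, with extra details from the original authors when needed. Responsive refers to a measured signal the original authors judged statistically different from baseline, and non-responsive (inactive) to the remainder.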

O56A4 I247V = tested on: T2, O56A4 I247V
T2 sequence (whole entry): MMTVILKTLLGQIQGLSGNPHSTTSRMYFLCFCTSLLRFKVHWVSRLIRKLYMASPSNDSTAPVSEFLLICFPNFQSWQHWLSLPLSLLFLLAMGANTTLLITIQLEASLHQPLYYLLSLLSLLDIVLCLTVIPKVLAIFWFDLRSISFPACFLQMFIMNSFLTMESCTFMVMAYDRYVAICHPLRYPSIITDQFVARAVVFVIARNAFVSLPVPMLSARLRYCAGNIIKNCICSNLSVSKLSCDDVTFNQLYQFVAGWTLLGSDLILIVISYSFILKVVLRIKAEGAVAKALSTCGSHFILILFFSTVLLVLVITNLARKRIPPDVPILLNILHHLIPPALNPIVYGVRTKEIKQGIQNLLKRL
Method in brief: as §1

O56A4 = tested on: T3, O56A4
T3 sequence (whole entry): T2 sequence (whole entry) with V247I
Method in brief: as §1

O56A5 V104L = tested on: T4, O56A5 V104L
T4 sequence (whole entry): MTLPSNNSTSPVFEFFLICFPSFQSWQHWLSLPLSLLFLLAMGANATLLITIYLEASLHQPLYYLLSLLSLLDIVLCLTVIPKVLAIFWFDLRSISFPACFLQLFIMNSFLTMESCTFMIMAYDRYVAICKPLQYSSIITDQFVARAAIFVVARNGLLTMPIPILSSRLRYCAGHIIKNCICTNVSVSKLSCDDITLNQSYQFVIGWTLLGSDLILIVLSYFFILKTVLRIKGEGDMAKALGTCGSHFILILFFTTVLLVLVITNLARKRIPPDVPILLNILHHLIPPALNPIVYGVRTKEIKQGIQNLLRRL
Method in brief: as §1

O56B1 C106R L214F = tested on: T5, O56B1 C106R L214F
T5 sequence (whole entry): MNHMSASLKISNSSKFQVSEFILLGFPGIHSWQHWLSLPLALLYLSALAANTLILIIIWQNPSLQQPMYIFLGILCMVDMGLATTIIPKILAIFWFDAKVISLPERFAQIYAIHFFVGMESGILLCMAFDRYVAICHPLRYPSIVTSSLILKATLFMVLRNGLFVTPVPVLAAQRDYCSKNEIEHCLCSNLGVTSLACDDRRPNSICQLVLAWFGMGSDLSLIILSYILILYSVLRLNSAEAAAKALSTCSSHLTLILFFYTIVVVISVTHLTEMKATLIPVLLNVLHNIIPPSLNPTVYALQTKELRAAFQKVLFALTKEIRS
Method in brief: as §1

O56B1 L214F = tested on: T6, O56B1 L214F
T6 sequence (whole entry): T5 sequence (whole entry) with R106C
Method in brief: as §1

O56B4 = tested on: T7, O56B4
T7 sequence (whole entry): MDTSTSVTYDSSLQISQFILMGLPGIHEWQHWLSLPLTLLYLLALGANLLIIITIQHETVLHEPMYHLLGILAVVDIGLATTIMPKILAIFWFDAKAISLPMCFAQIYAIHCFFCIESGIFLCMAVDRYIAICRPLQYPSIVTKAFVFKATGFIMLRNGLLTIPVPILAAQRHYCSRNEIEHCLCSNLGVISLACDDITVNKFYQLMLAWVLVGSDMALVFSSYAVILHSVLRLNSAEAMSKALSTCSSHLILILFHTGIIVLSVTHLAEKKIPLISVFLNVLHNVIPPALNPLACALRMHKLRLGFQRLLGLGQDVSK
Method in brief: as §1

O5AC2 = tested on: T8, O5AC2
T8 sequence (whole entry): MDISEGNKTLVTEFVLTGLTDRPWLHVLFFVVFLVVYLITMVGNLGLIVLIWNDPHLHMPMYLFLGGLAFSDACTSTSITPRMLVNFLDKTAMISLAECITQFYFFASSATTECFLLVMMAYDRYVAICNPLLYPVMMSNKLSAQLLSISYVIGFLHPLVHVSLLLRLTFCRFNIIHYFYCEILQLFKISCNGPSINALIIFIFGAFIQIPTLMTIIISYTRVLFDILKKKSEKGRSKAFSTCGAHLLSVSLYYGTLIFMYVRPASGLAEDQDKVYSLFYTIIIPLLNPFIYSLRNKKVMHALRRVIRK
Method in brief: as §1

O5AK2 M92I = tested on: T9, O5AK2 M92I
T9 sequence (whole entry): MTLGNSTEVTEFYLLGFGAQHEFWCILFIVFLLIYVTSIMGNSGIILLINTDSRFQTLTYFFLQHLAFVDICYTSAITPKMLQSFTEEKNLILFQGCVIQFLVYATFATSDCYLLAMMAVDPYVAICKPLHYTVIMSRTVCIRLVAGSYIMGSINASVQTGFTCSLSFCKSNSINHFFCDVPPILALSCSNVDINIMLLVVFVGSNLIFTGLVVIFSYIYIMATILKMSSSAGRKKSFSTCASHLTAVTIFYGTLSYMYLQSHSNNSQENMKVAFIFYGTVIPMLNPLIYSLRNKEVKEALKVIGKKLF
Method in brief: as §1

O5AN1 C142Y L289F = tested on: T10, O5AN1 C142Y L289F
T10 sequence (whole entry): T1 sequence (whole entry) with T26K, C142Y, S159F, S190C, R197Q, I214V, S221Y, L289F, R309K
Method in brief: as §1

O5AN1 L289F = tested on: T11, O5AN1 L289F
T11 sequence (whole entry): T1 sequence (whole entry) with T26K, S159F, S190C, R197Q, I214V, S221Y, L289F, R309K
Method in brief: as §1

O5AP2 A105T = tested on: T12, O5AP2 A105T
T12 sequence (whole entry): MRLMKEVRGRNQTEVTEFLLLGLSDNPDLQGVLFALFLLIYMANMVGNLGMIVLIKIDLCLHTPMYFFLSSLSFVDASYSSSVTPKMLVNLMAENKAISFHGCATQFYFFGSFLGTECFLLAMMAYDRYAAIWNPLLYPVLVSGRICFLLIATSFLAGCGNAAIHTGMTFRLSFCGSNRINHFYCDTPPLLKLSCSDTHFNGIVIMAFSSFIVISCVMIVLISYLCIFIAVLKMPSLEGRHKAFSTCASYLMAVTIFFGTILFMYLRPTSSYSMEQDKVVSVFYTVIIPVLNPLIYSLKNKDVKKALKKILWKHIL
Method in brief: as §1

O5AU1 = tested on: T13, O5AU1
T13 sequence (whole entry): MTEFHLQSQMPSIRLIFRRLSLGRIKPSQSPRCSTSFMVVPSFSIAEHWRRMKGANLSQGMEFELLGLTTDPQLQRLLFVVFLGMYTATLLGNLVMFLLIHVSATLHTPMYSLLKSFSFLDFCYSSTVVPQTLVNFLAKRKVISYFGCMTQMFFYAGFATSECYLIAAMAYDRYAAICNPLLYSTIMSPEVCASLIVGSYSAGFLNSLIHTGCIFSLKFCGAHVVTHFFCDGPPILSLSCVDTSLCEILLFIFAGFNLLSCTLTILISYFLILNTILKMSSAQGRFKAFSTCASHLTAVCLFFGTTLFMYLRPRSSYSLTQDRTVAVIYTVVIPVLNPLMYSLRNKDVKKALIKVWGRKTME
Method in brief: as §1

O5H14 = tested on: T14, O5H14
T14 sequence (whole entry): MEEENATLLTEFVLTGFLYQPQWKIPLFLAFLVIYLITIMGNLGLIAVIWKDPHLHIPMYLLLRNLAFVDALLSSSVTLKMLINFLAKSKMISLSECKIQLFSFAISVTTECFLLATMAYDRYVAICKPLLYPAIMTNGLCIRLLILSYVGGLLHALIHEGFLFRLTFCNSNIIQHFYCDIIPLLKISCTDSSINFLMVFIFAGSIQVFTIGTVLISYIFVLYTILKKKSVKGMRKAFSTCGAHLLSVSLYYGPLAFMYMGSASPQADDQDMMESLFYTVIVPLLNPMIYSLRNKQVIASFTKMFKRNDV
Method in brief: as §1

O5H15 V108I S148T T167S = tested on: T15, O5H15 V108I S148T T167S
T15 sequence (whole entry): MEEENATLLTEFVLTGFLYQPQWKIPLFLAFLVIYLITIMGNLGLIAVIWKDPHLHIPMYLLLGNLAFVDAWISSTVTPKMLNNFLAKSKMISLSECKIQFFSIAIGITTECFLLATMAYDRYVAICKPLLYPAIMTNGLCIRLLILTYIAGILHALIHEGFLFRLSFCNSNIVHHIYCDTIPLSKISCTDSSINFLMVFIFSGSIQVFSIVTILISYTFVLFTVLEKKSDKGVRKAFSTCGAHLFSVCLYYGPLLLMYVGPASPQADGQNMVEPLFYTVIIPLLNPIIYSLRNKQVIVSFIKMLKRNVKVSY
Method in brief: as §1

O6C65 T222A = tested on: T16, O6C65 T222A
T16 sequence (whole entry): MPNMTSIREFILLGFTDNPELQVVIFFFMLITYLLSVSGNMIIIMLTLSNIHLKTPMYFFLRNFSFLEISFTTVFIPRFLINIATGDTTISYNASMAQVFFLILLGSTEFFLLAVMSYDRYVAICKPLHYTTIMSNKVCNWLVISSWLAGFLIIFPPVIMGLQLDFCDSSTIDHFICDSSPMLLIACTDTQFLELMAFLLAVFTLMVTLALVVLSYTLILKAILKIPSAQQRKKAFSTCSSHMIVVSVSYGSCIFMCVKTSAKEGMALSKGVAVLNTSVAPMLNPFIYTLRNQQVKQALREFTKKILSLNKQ
Method in brief: as §1

O6C70 L181P = tested on: T17, O6C70 L181P
T17 sequence (whole entry): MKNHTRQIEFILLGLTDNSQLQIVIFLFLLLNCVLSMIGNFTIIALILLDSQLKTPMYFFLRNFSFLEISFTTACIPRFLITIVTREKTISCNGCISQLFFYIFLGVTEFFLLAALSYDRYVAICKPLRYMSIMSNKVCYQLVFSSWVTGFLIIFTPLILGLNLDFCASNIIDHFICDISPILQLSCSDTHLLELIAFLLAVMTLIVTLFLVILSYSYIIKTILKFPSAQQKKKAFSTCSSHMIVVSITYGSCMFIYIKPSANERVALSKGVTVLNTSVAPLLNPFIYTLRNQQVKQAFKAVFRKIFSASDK
Method in brief: as §1

O7E24 S193F P242S = tested on: T18, O7E24 S193F P242S
T18 sequence (whole entry): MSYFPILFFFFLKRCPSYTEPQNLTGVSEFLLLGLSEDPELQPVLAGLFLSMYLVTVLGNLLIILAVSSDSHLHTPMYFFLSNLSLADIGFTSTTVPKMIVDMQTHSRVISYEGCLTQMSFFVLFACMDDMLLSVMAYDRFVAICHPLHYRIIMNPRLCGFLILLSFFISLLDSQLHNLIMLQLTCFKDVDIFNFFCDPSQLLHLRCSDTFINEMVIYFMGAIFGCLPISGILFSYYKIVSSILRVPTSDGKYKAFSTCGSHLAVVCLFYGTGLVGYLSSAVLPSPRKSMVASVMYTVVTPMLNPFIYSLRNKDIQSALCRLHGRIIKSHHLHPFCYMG
Method in brief: as §1

O7E24 = tested on: T19, O7E24
T19 sequence (whole entry): T18 sequence (whole entry) with F193S
Method in brief: as §1

OR10A2 (Homo sapiens) = target: T20, OR10A2 (Homo sapiens) (UniProt Q9H208)
T20 sequence (whole entry): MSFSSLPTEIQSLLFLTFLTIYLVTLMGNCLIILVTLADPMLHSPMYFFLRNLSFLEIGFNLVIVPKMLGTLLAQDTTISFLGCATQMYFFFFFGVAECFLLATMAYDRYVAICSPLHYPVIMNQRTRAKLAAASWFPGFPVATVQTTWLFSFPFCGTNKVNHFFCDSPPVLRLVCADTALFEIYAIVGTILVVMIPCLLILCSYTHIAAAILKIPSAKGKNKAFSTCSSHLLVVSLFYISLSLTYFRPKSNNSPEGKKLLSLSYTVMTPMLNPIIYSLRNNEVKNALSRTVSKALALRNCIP
Method in brief: as §1

Measured: odorant receptor agonist call;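 note: active if original authors judged signal statistically different from baseline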

CCCCCCCC(=O)CCCCCCC
inactive: O5AN1

O=C1CCCCCCCCCCCCCC1
active: O5AN1

CC1C(C)(C)C2=C(C(=O)CCC2)C1(C)C (stereo not drawn)
inactive: O5AN1

CC1=C(O)C(=O)OC1C (stereo not drawn)
not listed: O5AN1
inactive: all other assays above

CCC(S)C(C)CO (stereo not drawn)
inactive: OR10A2 (Homo sapiens)

O=C1CCCCCC=CCCCCCCCCO1
inactive: O5AN1

CCCCCCC=CCCC=O
not listed: O5AN1 | O56A4
inactive: all other assays above

O=C1CCCCCCCCCC1
inactive: O5AN1

Cc1cnc(C)c(C)n1
not listed: O5AN1
inactive: all other assays above

CCCCC(S)C(C)CO (stereo not drawn)
inactive: OR10A2 (Homo sapiens)

O=C1CCCC=CCCCCCCCCCC1
active: O5AN1

CCCC(S)CCOC(C)=O (stereo not drawn)
not listed: O5AN1
inactive: all other assays above
